High-throughput results deposited in PubChem BioAssay by Johns Hopkins Ion Channel Center.
TRPC4 agonist – activators of mouse TRPC4 channel | Q9QUQ5 | HEK293 TRPC4beta/mu-opioid, Fluo4 calcium fluorescence; stronger effect = higher value | B-score at 10 µM | actives 0.49% (n = 310,000) | AID 2237;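 active = B-score above 5 SD of library B-scores, and initial fluorescence ratio not above library mean plus 5 SD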;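 also: positive B-score marks a calcium rise read as TRPC4 activation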
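Test system: HEK293 cells stably co-expressing mouse TRPC4beta and mu-opioid receptor | Schedule: Fluo4 dye loading 45 min at room temperature, 110 s recording | Measured by: Kinetic Fluo4 calcium fluorescence, 5 s baseline at 1 Hz | Evaluation: B score of integrated ratio | Controls: Buffer (low) and maximal DAMGO (high)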
TRPC6 activator – activators of mouse TRPC6 channel; Q61143; HEK293-TRPC6 membrane potential dye fluorescence; stronger effect = higher value; B-score at 10 µM; actives 0.13% (n = 310,000); AID 2550;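 active = B-score of the integrated fluorescence ratio above library mean plus 3 SD, and starting fluorescence ratio within library mean plus 5 SD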;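 also: higher score means more depolarization so channel activation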
Target sequence (Q61143 whole entry, looked up): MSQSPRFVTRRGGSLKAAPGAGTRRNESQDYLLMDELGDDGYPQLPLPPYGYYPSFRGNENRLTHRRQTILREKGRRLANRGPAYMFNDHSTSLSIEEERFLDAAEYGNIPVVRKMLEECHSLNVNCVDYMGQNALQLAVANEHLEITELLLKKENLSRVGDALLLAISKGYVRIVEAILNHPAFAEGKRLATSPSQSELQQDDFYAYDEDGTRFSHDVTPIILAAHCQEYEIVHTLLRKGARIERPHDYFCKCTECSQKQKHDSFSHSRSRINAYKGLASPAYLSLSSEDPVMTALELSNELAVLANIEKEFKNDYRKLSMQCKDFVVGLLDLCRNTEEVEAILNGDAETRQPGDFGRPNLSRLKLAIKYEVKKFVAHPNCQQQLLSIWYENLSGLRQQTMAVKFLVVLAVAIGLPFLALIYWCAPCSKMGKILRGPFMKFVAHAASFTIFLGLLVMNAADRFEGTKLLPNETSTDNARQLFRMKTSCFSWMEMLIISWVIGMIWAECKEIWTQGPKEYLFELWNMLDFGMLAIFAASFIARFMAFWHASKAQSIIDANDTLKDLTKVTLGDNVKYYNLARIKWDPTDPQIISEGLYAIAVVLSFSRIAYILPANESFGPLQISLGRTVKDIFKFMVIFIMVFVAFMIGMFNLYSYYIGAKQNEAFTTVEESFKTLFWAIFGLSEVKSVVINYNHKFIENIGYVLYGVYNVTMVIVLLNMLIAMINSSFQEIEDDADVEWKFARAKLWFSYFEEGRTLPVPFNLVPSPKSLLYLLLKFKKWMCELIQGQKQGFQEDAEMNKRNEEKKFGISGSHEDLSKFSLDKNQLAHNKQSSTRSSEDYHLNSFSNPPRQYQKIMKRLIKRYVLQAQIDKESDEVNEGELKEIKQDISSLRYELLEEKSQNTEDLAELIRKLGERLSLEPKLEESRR
TRPC4 PAM – TRPC4 (mouse) allosteric potentiation; Q9QUQ5; HEK293 TRPC4beta/mu-opioid, DAMGO EC20, Fluo-4 Ca2+ flux; stronger effect = higher value; actives 0.42% (n = 310,000); B-score at 10 µM;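 active = B-score of calcium response area above 5 SD of library B-scores, with initial fluorescence ratio within 5 SD of library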
TRPC4 block – inhibitors of mouse TRPC4 channel; Q9QUQ5; HEK293 TRPC4beta/mu-opioid, DAMGO-evoked Fluo4 calcium flux; stronger effect = lower value; B-score at 10 µM; actives 0.39% (n = 300,000); AID 2247;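 active = B-score over 3 SD under the library average, no early fluorescence shift, positive overall ratio signal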
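Assay system: Stable TRPC4beta/mu-opioid receptor HEK293 cells | Reagent: DAMGO in two steps, submaximal then maximal | Compound dosing: Single concentration per test compound | Signal: Fluo4 Ca2+ flux fluorescence | Evaluation: Per-well B score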
TRPC6 inh – mouse TRPC6 channel inhibition | Q61143 | HEK293-TRPC6, membrane potential dye, ACh-evoked depolarization; stronger effect = lower value | B-score at 10 µM | actives 1.1% (n = 310,000) | AID 2553;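 active = B-score under library mean minus 3 SD, initial fluorescence not abnormally high, positive integrated signal ratio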;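 also: B-score derived from integrated fluorescence ratio over the kinetic read; more negative B-score means stronger inhibition of depolarization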
Numbers stand for hits; - = inactive. Compounds with a hit are over-represented: about 2.3% of the library has one in this group of screens.

SMILES	TRPC4 agonist	TRPC6 activator	TRPC4 PAM	TRPC4 block	TRPC6 inh
COc1cc(N)c(Cl)cc1C(=O)OCC(=O)N1CCCC1	-	-	-	-	-
COc1c(C)cc(C(=O)C2CCCN(Cc3cccc4nccnc34)C2)cc1C (stereo unspecified)	110	-	-	-	-
O=[N+]([O-])c1ccc(CN2CCN(Cc3c[nH]c4ccccc34)CC2)cc1	-	-	-	-6	-
CCCc1ccc(S(=O)(=O)N(C)S(=O)(=O)c2ccc(F)cc2)cc1	-	-	-	-	-
Cc1nc2scc(-c3ccccc3)c2c(=O)n1N=C1C=CC(=O)C=C1	-	-	-	-6	-
Cc1c(CCOC(=O)c2cccc([N+](=O)[O-])c2)sc[n+]1CC(=O)c1ccccc1	-	-	-	-6	-
O=C(CCl)N(CCc1ccccc1)CCc1ccccc1	-	-	-	-	-
COc1cc(CNCCNC(=O)c2nonc2N)ccc1OCc1ccc(Cl)cc1	-	-	-	-	-
O=C(COc1ccc(Cl)cc1Cl)Nc1ccc(CN2CCOCC2)cc1	-	-	-	-	-
CC(=O)C1=C(c2cccc([N+](=O)[O-])c2)N(C(C)=O)n2c(C)nnc2S1	-	-	-	-	-
CC(=O)NCCc1nc2ccccc2n1Cc1ccccc1	-	-	-	-	-
O=C(Nc1ncc(Br)s1)C(Cc1ccccc1)n1cccc1 (stereo unspecified)	-	-	36	-	-
Cc1cc(NC(=O)CSCC(=O)Nc2ccccc2Oc2ccccc2)no1	-	-	-	-	-
O=C1CC2(CCN(S(=O)(=O)c3ccccc3)CC2)Oc2ccccc21	-	-	50	-	-
O=c1c2sccc2n(Cc2cc(=O)n3ccccc3n2)c(=O)n1-c1ccccc1	-	-	-	-	-
CCc1ccccc1Nc1nc2ccccc2[nH]1	-	-	-	-5	-
CCOCCCNC(=S)N1CCCN(c2nc3cc(C)c(C)cc3cc2C#N)CC1	-	-	-	-	-
Cc1noc(C)c1COc1ccccc1C(=O)N1CCN(S(=O)(=O)c2ccccc2F)CC1	-	-	-	-	-
CCOc1cc(/C=C2\C(=O)ON=C2c2ccccc2)cc(Br)c1O	-	17	-	-	-
O=[N+]([O-])c1ccc(C23CC4CC(CC(O)(C4)C2)C3)cc1	-	-	-	-6	-
CN(C)C(CNc1ncnc2sc3c(c12)CCCCC3)c1ccco1 (stereo unspecified)	76	-	-	-	-
O=C(NNC(=S)NC(=O)c1ccccc1Cl)c1cccc([N+](=O)[O-])c1	106	-	-	-	-
CC(OC(=O)Cc1n[nH]c(=O)c2ccccc12)C(=O)Nc1cccc([N+](=O)[O-])c1 (stereo unspecified)	-	-	11	-	-
CCCCNC(=O)O[C@@H]1C[C@H]2CCC(=O)N3CC[C@@H](C1)[C@@H]23	-	-	-	-	-
O=C(CN1CCN(c2ncc(C(F)(F)F)cc2Cl)CC1)N1CCN(c2ncc(C(F)(F)F)cc2Cl)CC1	93	-	-	-	-
SMILES	TRPC4 agonist	TRPC6 activator	TRPC4 PAM	TRPC4 block	TRPC6 inh
O=C(CCCSc1nc2ccccc2[nH]1)NCc1ccccc1Cl	-	-	-	-8	-
c1ccc(-c2cn(-c3ccccc3)c3[n+]2CCCS3)cc1	-	-	-	-	-
O=C1COc2ccc(N3C(=O)C=CC3=O)cc2N1	-	-	-	-7	-
Cc1cc(SCC#N)nc2ccccc12	-	-	-	-6	-
O=C(NC1CCCC1)c1ncn[nH]1	-	-	-	-	-
S=C(NCC1CCCO1)c1ccc(Br)cc1 (stereo unspecified)	-	-	-	-	-
Cc1ccc(C(=O)NNC(=O)c2ccco2)cc1	-	-	-	-	-
Cc1cccc(OCC(=O)N(C)CCc2ccccn2)c1	54	-	-	-	-
CCN(CC)c1ncnc2c1[nH]c1ccccc12	-	-	-	-5	-
O=C(NCc1cccs1)C1CC(c2ccccc2O)=NO1 (stereo unspecified)	-	-	-	-	-
